Laboratory results as given in publication PMC7668563 (International journal of molecular biology (Edmond, Okla.), 2020).
Like-named read-outs stand apart in the source and are kept apart here. One block for each molecule: values may come before it.

Key:
[1] = target: T1, apo-human transferrin (apo-hTf) (Homo sapiens, UniProt P02787); experiment: UV-Vis absorbance titration of apo-hTf; assay type: binding; settings: for Ka at 280 nm: absorbance at 280 nm; for Association constants, Ka, 280 nm: absorbance of apo-hTf at 280 nm
T1 sequence (P02787 20-698): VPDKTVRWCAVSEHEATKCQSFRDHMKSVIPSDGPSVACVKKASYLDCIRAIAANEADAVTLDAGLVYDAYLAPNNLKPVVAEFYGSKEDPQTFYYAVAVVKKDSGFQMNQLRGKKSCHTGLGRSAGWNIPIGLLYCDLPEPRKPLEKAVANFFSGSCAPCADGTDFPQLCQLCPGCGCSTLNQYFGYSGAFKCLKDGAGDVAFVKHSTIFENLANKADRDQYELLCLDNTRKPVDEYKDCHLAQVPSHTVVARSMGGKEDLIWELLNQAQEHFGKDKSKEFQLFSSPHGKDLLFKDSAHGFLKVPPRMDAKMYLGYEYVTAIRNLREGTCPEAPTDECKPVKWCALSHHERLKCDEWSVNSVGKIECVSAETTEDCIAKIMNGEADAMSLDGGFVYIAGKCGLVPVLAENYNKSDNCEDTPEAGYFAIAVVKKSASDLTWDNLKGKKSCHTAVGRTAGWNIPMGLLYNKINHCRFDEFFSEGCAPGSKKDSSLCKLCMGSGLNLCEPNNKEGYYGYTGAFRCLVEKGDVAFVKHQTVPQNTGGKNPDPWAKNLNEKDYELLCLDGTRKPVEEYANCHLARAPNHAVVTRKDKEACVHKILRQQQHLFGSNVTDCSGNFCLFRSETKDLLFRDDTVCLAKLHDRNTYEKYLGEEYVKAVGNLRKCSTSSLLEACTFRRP

[2] = target: T1, apo-human transferrin (apo-hTf); experiment: Far-UV circular dichroism titration of apo-hTf, secondary structure content
Method in brief: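 Apo-hTf (4.0×10−7 mol L−1) in 2 mM Tris-HCl pH 7.4 was titrated with a 1.0×10−3 mol L−1 stock of test compound in Tris-HCl/2% DMSO, to final 0–2.4×10−6 mol L−1. Far-UV CD was recorded from 190–250 nm under nitrogen in a 1.0 cm cell: six scans at 100 nm/min. Baseline was buffer ± DMSO at room temperature. α-Helix was derived from MRE at 208 nm; β-sheet and random coil by the CD-RRG method.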

[3] = test system: human breast adenocarcinoma cell line, MCF-7; settings: cited from earlier work
[4] = test system: human colorectal adenocarcinoma cell line, HT-29; settings: cited from earlier work
[5] = target: T1, apo-human transferrin (apo-hTf); experiment: Fluorescence quenching of apo-hTf; assay type: binding; settings: for biomolecular quenching rate constant kq: kq=Ksv/τ0; for Stern-Volmer quenching constant Ksv / number of binding sites n: pH 7.4; for quenching association constant Ka: pH 7.4, modified Stern-Volmer
Method in brief: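 Intrinsic fluorescence of apo-hTf in Tris-HCl pH 7.4 was titrated with test compound (Tris-HCl/2% DMSO). Conditions: excitation 280 nm, emission 290–500 nm, slits 10/5 nm, 1.0 cm quartz cell, at 296, 303, 310 and 317 K, triplicate titrations. Intensities were corrected for inner filter effect using absorbances at excitation and emission wavelengths. Ksv came from Stern-Volmer plots of F0/F vs [Q]; kq = Ksv/τ0 (τ0 ~1.0×10−8); Ka and n came from the modified Stern-Volmer equation.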

[6] = target: T1, apo-human transferrin (apo-hTf); experiment: Thermodynamic parameters of apo-hTf complex formation; assay type: binding; settings: for ∆H° / ∆S°: pH 7.4, from Ksv at 296-317 K
Method in brief: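 Ksv values were obtained from apo-hTf fluorescence quenching at pH 7.4 at 296, 303, 310 and 317 K. ΔH°, ΔS° and ΔG° were derived from linear regression of ln(Ksv) vs 1/T (Van't Hoff equation).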

[7] = target: T1, apo-human transferrin (apo-hTf); experiment: Fluorescence resonance energy transfer; assay type: binding; settings: for Förster critical energy transfer distance R0 / binding distance r (donor-acceptor): k^2=2/3, n=1.336, ØD=0.118; for efficiency of energy transfer E: room temperature, 1.0×10^−5 mol L^−1 each
Method in brief: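 Emission spectrum of 1.0×10−5 mol L−1 apo-hTf and absorption spectrum of 1.0×10−5 mol L−1 test compound were recorded in 20 mM Tris-HCl pH 7.4 at room temperature, 260–450 nm, and their spectral overlap determined. E was calculated from apo-hTf fluorescence without and with equimolar test compound. R0 and donor–acceptor distance r came from Förster equations.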

Ka at 280 nm [1]: 2930 M⁻¹
Ka at 361 nm ([1]; absorbance at 361 nm): 2980 M⁻¹
Association constants, Ka, 280 nm ([1]; pH 7.4): 2.93 10^3 M^−1
Association constants, Ka, 361 nm ([1]; absorbance of apo-hTf at 361 nm, pH 7.4): 2.98 10^3 M^−1
other secondary structure content of apo-hTf ([2]; compound concentration 0.4 (M)): 18.3%
random coil content of apo-hTf ([2]; compound concentration 0.4 (M)): 33.7%
α-helix content of apo-hTf ([2]; compound concentration 0.4 (M)): 29.8%
β-sheet content of apo-hTf ([2]; compound concentration 0.4 (M)): 18.2%
other secondary structure content of apo-hTf ([2]; compound concentration 0.8 (M)): 18.4%
random coil content of apo-hTf ([2]; compound concentration 0.8 (M)): 33.8%
α-helix content of apo-hTf ([2]; compound concentration 0.8 (M)): 29.5%
β-sheet content of apo-hTf ([2]; compound concentration 0.8 (M)): 18.3%
other secondary structure content of apo-hTf ([2]; compound concentration 1.2 (M)): 18.6%
random coil content of apo-hTf ([2]; compound concentration 1.2 (M)): 33.9%
α-helix content of apo-hTf ([2]; compound concentration 1.2 (M)): 29.1%
β-sheet content of apo-hTf ([2]; compound concentration 1.2 (M)): 18.4%
other secondary structure content of apo-hTf ([2]; compound concentration 1.6 (M)): 19.1%
random coil content of apo-hTf ([2]; compound concentration 1.6 (M)): 34.1%
α-helix content of apo-hTf ([2]; compound concentration 1.6 (M)): 28.3%
β-sheet content of apo-hTf ([2]; compound concentration 1.6 (M)): 18.5%
other secondary structure content of apo-hTf ([2]; compound concentration 2 (M)): 19.2%
random coil content of apo-hTf ([2]; compound concentration 2 (M)): 34.3%
α-helix content of apo-hTf ([2]; compound concentration 2 (M)): 27.9%
β-sheet content of apo-hTf ([2]; compound concentration 2 (M)): 18.6%
other secondary structure content of apo-hTf ([2]; compound concentration 2.4 (M)): 19.4%
random coil content of apo-hTf ([2]; compound concentration 2.4 (M)): 34.4%
α-helix content of apo-hTf ([2]; compound concentration 2.4 (M)): 27.5%
β-sheet content of apo-hTf ([2]; compound concentration 2.4 (M)): 18.7%
biomolecular quenching rate constant kq ([5]; 296 K): 1.61e+11 M⁻¹ s⁻¹
Stern-Volmer quenching constant Ksv ([5]; 296 K): 1610 M⁻¹
number of binding sites n ([5]; 296 K): 1.16
quenching association constant Ka ([5]; 296 K): 7800 M⁻¹
biomolecular quenching rate constant kq ([5]; 303 K): 1.76e+11 M⁻¹ s⁻¹
Stern-Volmer quenching constant Ksv ([5]; 303 K): 1760 M⁻¹
number of binding sites n ([5]; 303 K): 1.13
quenching association constant Ka ([5]; 303 K): 6000 M⁻¹
biomolecular quenching rate constant kq ([5]; 310 K): 1.89e+11 M⁻¹ s⁻¹
Stern-Volmer quenching constant Ksv ([5]; 310 K): 1890 M⁻¹
number of binding sites n ([5]; 310 K): 1.08
quenching association constant Ka ([5]; 310 K): 4200 M⁻¹
biomolecular quenching rate constant kq ([5]; 317 K): 2.09e+11 M⁻¹ s⁻¹
Stern-Volmer quenching constant Ksv ([5]; 317 K): 2090 M⁻¹
number of binding sites n ([5]; 317 K): 1.04
quenching association constant Ka ([5]; 317 K): 3200 M⁻¹
∆G° ([6]; 296 K): -4.343 kcal/mol
∆G° ([6]; 303 K): -4.498 kcal/mol
∆G° ([6]; 310 K): -4.653 kcal/mol
∆G° ([6]; 317 K): -4.809 kcal/mol
∆H° [6]: 2.24 kcal/mol
∆S° [6]: 93.12 J/mol K
Förster critical energy transfer distance R0 [7]: 4.53 nm
binding distance r (donor-acceptor) [7]: 6.05 nm
efficiency of energy transfer E [7]: 0.15
SMILES: C1CCCC1.C1CCCC1.[Cl][W][Cl] [Cp2WCl2]
IC50 ([3]; read-out: IC50 (±SD), MCF-7, ref 19): 630 µM
IC50 ([4]; read-out: IC50 (±SD), HT-29, ref 19): 1000 µM

SMILES: [Cl-].[Cl-].[Ti+4].c1cc[cH-]c1.c1cc[cH-]c1 [Cp2TiCl2, titanocene dichloride]
Ka at 280 nm [1]: 2890 M⁻¹
Association constants, Ka, 280 nm ([1]; pH 7.4): 2.89 10^3 M^−1
other secondary structure content of apo-hTf ([2]; compound concentration 0.4 (M)): 18.9%
random coil content of apo-hTf ([2]; compound concentration 0.4 (M)): 33.8%
α-helix content of apo-hTf ([2]; compound concentration 0.4 (M)): 29.3%
β-sheet content of apo-hTf ([2]; compound concentration 0.4 (M)): 18%
other secondary structure content of apo-hTf ([2]; compound concentration 0.8 (M)): 18.9%
random coil content of apo-hTf ([2]; compound concentration 0.8 (M)): 33.8%
α-helix content of apo-hTf ([2]; compound concentration 0.8 (M)): 29.1%
β-sheet content of apo-hTf ([2]; compound concentration 0.8 (M)): 18.2%
other secondary structure content of apo-hTf ([2]; compound concentration 1.2 (M)): 18.8%
random coil content of apo-hTf ([2]; compound concentration 1.2 (M)): 33.9%
α-helix content of apo-hTf ([2]; compound concentration 1.2 (M)): 29%
β-sheet content of apo-hTf ([2]; compound concentration 1.2 (M)): 18.3%
other secondary structure content of apo-hTf ([2]; compound concentration 1.6 (M)): 18.9%
random coil content of apo-hTf ([2]; compound concentration 1.6 (M)): 33.9%
α-helix content of apo-hTf ([2]; compound concentration 1.6 (M)): 28.8%
β-sheet content of apo-hTf ([2]; compound concentration 1.6 (M)): 18.4%
other secondary structure content of apo-hTf ([2]; compound concentration 2 (M)): 18.9%
random coil content of apo-hTf ([2]; compound concentration 2 (M)): 34%
α-helix content of apo-hTf ([2]; compound concentration 2 (M)): 28.6%
β-sheet content of apo-hTf ([2]; compound concentration 2 (M)): 18.5%
other secondary structure content of apo-hTf ([2]; compound concentration 2.4 (M)): 19%
random coil content of apo-hTf ([2]; compound concentration 2.4 (M)): 34%
α-helix content of apo-hTf ([2]; compound concentration 2.4 (M)): 28.4%
β-sheet content of apo-hTf ([2]; compound concentration 2.4 (M)): 18.6%
IC50 ([3]; read-out: IC50 (±SD), MCF-7, ref 82): 570 µM
IC50 ([4]; read-out: IC50 (±SD), HT-29, ref 82): 413 µM
biomolecular quenching rate constant kq ([5]; 296 K): 1.53e+11 M⁻¹ s⁻¹
Stern-Volmer quenching constant Ksv ([5]; 296 K): 1530 M⁻¹
number of binding sites n ([5]; 296 K): 1.11
quenching association constant Ka ([5]; 296 K): 4500 M⁻¹
biomolecular quenching rate constant kq ([5]; 303 K): 1.68e+11 M⁻¹ s⁻¹
Stern-Volmer quenching constant Ksv ([5]; 303 K): 1680 M⁻¹
number of binding sites n ([5]; 303 K): 1.09
quenching association constant Ka ([5]; 303 K): 4100 M⁻¹
biomolecular quenching rate constant kq ([5]; 310 K): 1.76e+11 M⁻¹ s⁻¹
Stern-Volmer quenching constant Ksv ([5]; 310 K): 1760 M⁻¹
number of binding sites n ([5]; 310 K): 1.07
quenching association constant Ka ([5]; 310 K): 3600 M⁻¹
biomolecular quenching rate constant kq ([5]; 317 K): 1.93e+11 M⁻¹ s⁻¹
Stern-Volmer quenching constant Ksv ([5]; 317 K): 1930 M⁻¹
number of binding sites n ([5]; 317 K): 1.05
quenching association constant Ka ([5]; 317 K): 3100 M⁻¹
∆G° ([6]; 296 K): -4.316 kcal/mol
∆G° ([6]; 303 K): -4.465 kcal/mol
∆G° ([6]; 310 K): -4.613 kcal/mol
∆G° ([6]; 317 K): -4.761 kcal/mol
∆H° [6]: 1.94 kcal/mol
∆S° [6]: 88.48 J/mol K
Förster critical energy transfer distance R0 [7]: 5.03 nm
binding distance r (donor-acceptor) [7]: 6.77 nm
efficiency of energy transfer E [7]: 0.144
